ChEMBL document CHEMBL1212764, “Antimicrobial resistance in Haemophilus influenzae respiratory tract isolates in Korea: results of a nationwide acute respiratory infections surveillance” (2010)
Converted amounts (≈) assume the structure as drawn.

Tests used:
Type in all cases: functional
Haemophilus influenzae [1] = test: Antimicrobial activity against Beta-lactamase-negative, ampicillin-resistant Haemophilus influenzae with Asp350Asn, Ser357Asp, Met377Ile, Ser385Thr, Ala502Thr, Asn526Lys substitutions in penicillin-binding protein 3 by broth microdilution method
In short: (§1)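 Broth microdilution MIC in freshly prepared Haemophilus test medium per 2008 CLSI guidelines; H. influenzae ATCC 49247 and ATCC 49766 as control strains. Isolates from outpatient nasal aspirates (no prior antibiotics), cultured on blood agar with S. aureus streak and chocolate agar. PBP3 substitutions deduced from ftsI sequencing against the Rd strain; β-lactamase genes (TEM-1, ROB-1) detected by PCR.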

Haemophilus influenzae [2] = test: Antimicrobial activity against Beta-lactamase-positive, ampicillin-cluvulanate-resistant Haemophilus influenzae with Asp350Asn, Ser357Asp, Ala437Ser, Ala502Thr, Asn526Lys substitutions in penicillin-binding protein 3 by broth microdilution method; in short: as §1
Haemophilus influenzae [3] = test: Antimicrobial activity against Beta-lactamase-positive, ampicillin-cluvulanate-resistant Haemophilus influenzae with Asp350Asn, Ser357Asp, Met377Ile, Ser385Thr, Arg517His substitutions in penicillin-binding protein 3 by broth microdilution method; in short: as §1
Haemophilus influenzae [4] = test: Antimicrobial activity against Beta-lactamase-negative, ampicillin-resistant Haemophilus influenzae with Asp350Asn, Ser357Asp, Ser385Thr, Leu389Phe, Ala502Thr, Asn526Lys substitutions in penicillin-binding protein 3 by broth microdilution method; in short: as §1
Haemophilus influenzae [5] = test: Antimicrobial activity against Beta-lactamase-positive, ampicillin-cluvulanate-resistant Haemophilus influenzae with Asp350Asn, Ala437Ser substitutions in penicillin-binding protein 3 by broth microdilution method; in short: as §1
Haemophilus influenzae [6] = test: Antimicrobial activity against Beta-lactamase-negative, ampicillin-resistant Haemophilus influenzae with Ile449Val, Ala502Thr, Asn526Lys substitutions in penicillin-binding protein 3 by broth microdilution method; in short: as §1
Haemophilus influenzae [7] = test: Antimicrobial activity against Beta-lactamase-positive, ampicillin-cluvulanate-resistant Haemophilus influenzae with Ile449Val, Asn526Lys substitutions in penicillin-binding protein 3 by broth microdilution method; in short: as §1
Haemophilus influenzae [8] = test: Antimicrobial activity against Beta-lactamase-negative, ampicillin-resistant Haemophilus influenzae with Asp350Asn, Ser357Asp, Met377Ile, Ser385Thr, Leu389Phe, substitutions in penicillin-binding protein 3 by broth microdilution method; in short: as §1
Haemophilus influenzae [9] = test: Antimicrobial activity against Beta-lactamase-positive, ampicillin-cluvulanate-resistant Haemophilus influenzae with Asp350Asn, Met377Ile, Ser385Thr, Asn526Lys substitutions in penicillin-binding protein 3 by broth microdilution method; in short: as §1
Haemophilus influenzae [10] = test: Antimicrobial activity against Beta-lactamase-negative, ampicillin-resistant Haemophilus influenzae with Asp350Asn, Ser357Asp, Met377Ile, Ser385Thr, Arg517His substitutions in penicillin-binding protein 3 by broth microdilution method; in short: as §1
Haemophilus influenzae [11] = test: Antimicrobial activity against Beta-lactamase-positive, ampicillin-cluvulanate-resistant Haemophilus influenzae by broth microdilution method; in short: as §1
Haemophilus influenzae [12] = test: Antimicrobial activity against Beta-lactamase-negative, ampicillin-resistant Haemophilus influenzae with Ser311Pro, Ala502Thr, Asn526Lys substitutions in penicillin-binding protein 3 by broth microdilution method; in short: as §1
Haemophilus influenzae [13] = test: Antimicrobial activity against Haemophilus influenzae isolate by broth microdilution method; in short: as §1
Haemophilus influenzae [14] = test: Antimicrobial activity against Beta-lactamase-negative, ampicillin-resistant Haemophilus influenzae with Asp350Asn, Met377Ile, Asn526Lys substitutions in penicillin-binding protein 3 by broth microdilution method; in short: as §1
Haemophilus influenzae [15] = test: Antimicrobial activity against Beta-lactamase-negative, ampicillin-resistant Haemophilus influenzae with Ile449Val, Asn526Lys substitutions in penicillin-binding protein 3 by broth microdilution method; conditions: Haemophilus influenzae; read-out: MIC; in short: as §1
Haemophilus influenzae [16] = test: Antimicrobial activity against Beta-lactamase-negative, ampicillin-resistant Haemophilus influenzae with Gly490Glu, Asn526Lys substitutions in penicillin-binding protein 3 by broth microdilution method; in short: as §1
Haemophilus influenzae [17] = test: Antimicrobial activity against Beta-lactamase-positive, ampicillin-cluvulanate-resistant Haemophilus influenzae with Ala368Thr, Ala502Thr, Asn526Lys substitutions in penicillin-binding protein 3 by broth microdilution method; in short: as §1
Haemophilus influenzae [18] = test: Antimicrobial activity against Beta-lactamase-negative, ampicillin-resistant Haemophilus influenzae with Asp350Asn, Met377Ile, Gly490Glu, Ala502Val, Asn526Lys substitutions in penicillin-binding protein 3 by broth microdilution method; in short: as §1
Haemophilus influenzae [19] = test: Antimicrobial activity against Beta-lactamase-positive, ampicillin-resistant Haemophilus influenzae by broth microdilution method; in short: as §1
Haemophilus influenzae [20] = test: Antimicrobial activity against Beta-lactamase-negative, ampicillin-resistant Haemophilus influenzae by broth microdilution method; in short: as §1
Haemophilus influenzae [21] = test: Antimicrobial activity against Beta-lactamase-positive, ampicillin-cluvulanate-resistant Haemophilus influenzae with Asp350Asn, Ala502Thr, Asn526Lys substitutions in penicillin-binding protein 3 by broth microdilution method; in short: as §1
Haemophilus influenzae [22] = test: Antimicrobial activity against Beta-lactamase-negative, ampicillin-resistant Haemophilus influenzae with Ala502Val, Asn526Lys substitutions in penicillin-binding protein 3 by broth microdilution method; in short: as §1
Haemophilus influenzae [23] = test: Antimicrobial activity against Beta-lactamase-positive, ampicillin-cluvulanate-resistant Haemophilus influenzae with Ala502Val, Asn526Lys substitutions in penicillin-binding protein 3 by broth microdilution method; in short: as §1
Haemophilus influenzae [24] = test: Antimicrobial activity against Beta-lactamase-positive, ampicillin-cluvulanate-resistant Haemophilus influenzae with Asp350Asn, Met377Ile, Asn526Lys substitutions in penicillin-binding protein 3 by broth microdilution method; in short: as §1
Haemophilus influenzae [25] = test: Antimicrobial activity against Beta-lactamase-negative, ampicillin-resistant Haemophilus influenzae with Asp350Asn, Met377Ile, Ala502Val, Asn526Lys substitutions in penicillin-binding protein 3 by broth microdilution method; in short: as §1
Haemophilus influenzae [26] = test: Antimicrobial activity against Beta-lactamase-negative, ampicillin-resistant Haemophilus influenzae with penicillin-binding protein 3 by broth microdilution method; in short: as §1
Haemophilus influenzae [27] = test: Antimicrobial activity against beta-lactamase-negative, ampicillin-sensitive Haemophilus influenzae by broth microdilution method; in short: as §1
Haemophilus influenzae [28] = test: Antimicrobial activity against Beta-lactamase-negative, ampicillin-resistant Haemophilus influenzae with Asp350Asn, Met377Ile, Gly490Glu, Asn526Lys substitutions in penicillin-binding protein 3 by broth microdilution method; in short: as §1
Haemophilus influenzae [29] = test: Antimicrobial activity against Beta-lactamase-positive, ampicillin-cluvulanate-resistant Haemophilus influenzae with Asp350Asn, Met377Ile, Ala502Val, Asn526Lys substitutions in penicillin-binding protein 3 by broth microdilution method; in short: as §1
Haemophilus influenzae [30] = test: Antimicrobial activity against Beta-lactamase-positive, ampicillin-cluvulanate-resistant Haemophilus influenzae with Asp350Asn, Met377Ile, Gly490Glu, Ala502Val, Asn526Lys substitutions in penicillin-binding protein 3 by broth microdilution method; in short: as §1

In the case of CO/N=C(\C(=O)N[C@@H]1C(=O)N2C(C(=O)O)=C(COC(N)=O)CS[C@H]12)c1ccco1 [CEFUROXIME], the MIC (Haemophilus influenzae [1]) was 11.4 µg/mL (≈ 26.9 µM), the MIC (Haemophilus influenzae [2]) was 6.5 µg/mL (≈ 15.3 µM) and the MIC (Haemophilus influenzae [3]) was 32 µg/mL (≈ 75.4 µM). It also gave an MIC (Haemophilus influenzae [4]) of 11.4 µg/mL (≈ 26.9 µM), an MIC (Haemophilus influenzae [5]) of 4 µg/mL (≈ 9.43 µM) and an MIC (Haemophilus influenzae [6]) of 11.4 µg/mL (≈ 26.9 µM). For the same compound, the MIC (Haemophilus influenzae [7]) was 4 µg/mL (≈ 9.43 µM), the MIC (Haemophilus influenzae [8]) was 13.3 µg/mL (≈ 31.3 µM) and the MIC (Haemophilus influenzae [9]) was 2 µg/mL (≈ 4.71 µM). For the same compound, the MIC (Haemophilus influenzae [10]) was 13.3 µg/mL (≈ 31.3 µM), the MIC50 (Haemophilus influenzae [11]) was 8 µg/mL (≈ 18.9 µM) and the MIC90 (Haemophilus influenzae [11]) was 32 µg/mL (≈ 75.4 µM). For the same compound, the MIC (Haemophilus influenzae [12]) was 11.4 µg/mL (≈ 26.9 µM), the MIC50 (Haemophilus influenzae [13]) was 2 µg/mL (≈ 4.71 µM) and the MIC90 (Haemophilus influenzae [13]) was 8 µg/mL (≈ 18.9 µM). For the same compound, the MIC (Haemophilus influenzae [14]) was 9.3 µg/mL (≈ 21.9 µM), the MIC (Haemophilus influenzae [15]) was 8 µg/mL (≈ 18.9 µM) and the MIC (Haemophilus influenzae [16]) was 9.3 µg/mL (≈ 21.9 µM). For the same compound, the MIC (Haemophilus influenzae [17]) was 6.5 µg/mL (≈ 15.3 µM), the MIC (Haemophilus influenzae [18]) was 6 µg/mL (≈ 14.1 µM) and the MIC50 (Haemophilus influenzae [19]) was 2 µg/mL (≈ 4.71 µM). It also gave an MIC90 (Haemophilus influenzae [19]) of 8 µg/mL (≈ 18.9 µM), an MIC50 (Haemophilus influenzae [20]) of 8 µg/mL (≈ 18.9 µM) and an MIC90 (Haemophilus influenzae [20]) of 16 µg/mL (≈ 37.7 µM). For the same compound, the MIC (Haemophilus influenzae [21]) was 6.5 µg/mL (≈ 15.3 µM), the MIC (Haemophilus influenzae [22]) was 6 µg/mL (≈ 14.1 µM) and the MIC (Haemophilus influenzae [23]) was 11.4 µg/mL (≈ 26.9 µM). The MIC (Haemophilus influenzae [24]) was 2 µg/mL (≈ 4.71 µM), the MIC (Haemophilus influenzae [25]) was 6 µg/mL (≈ 14.1 µM) and the MIC (Haemophilus influenzae [26]) was 2 µg/mL (≈ 4.71 µM). For the same compound, the MIC50 (Haemophilus influenzae [27]) was 2 µg/mL (≈ 4.71 µM), the MIC90 (Haemophilus influenzae [27]) was 8 µg/mL (≈ 18.9 µM) and the MIC (Haemophilus influenzae [28]) was 9.3 µg/mL (≈ 21.9 µM). It also gave an MIC (Haemophilus influenzae [29]) of 11.4 µg/mL (≈ 26.9 µM) and an MIC (Haemophilus influenzae [30]) of 11.4 µg/mL (≈ 26.9 µM).

Compound O=C(N[C@H](CO)[C@H](O)c1ccc([N+](=O)[O-])cc1)C(Cl)Cl [CHLORAMPHENICOL] has an MIC50 (Haemophilus influenzae [11]) of 0.5 µg/mL (≈ 1.55 µM), an MIC90 (Haemophilus influenzae [11]) of 8 µg/mL (≈ 24.8 µM) and an MIC50 (Haemophilus influenzae [13]) of 0.5 µg/mL (≈ 1.55 µM). For the same compound, the MIC90 (Haemophilus influenzae [13]) was 1 µg/mL (≈ 3.09 µM), the MIC50 (Haemophilus influenzae [19]) was 0.5 µg/mL (≈ 1.55 µM) and the MIC90 (Haemophilus influenzae [19]) was 8 µg/mL (≈ 24.8 µM). The MIC50 (Haemophilus influenzae [20]) was 0.5 µg/mL (≈ 1.55 µM), the MIC90 (Haemophilus influenzae [20]) was 1 µg/mL (≈ 3.09 µM) and the MIC50 (Haemophilus influenzae [27]) was 0.5 µg/mL (≈ 1.55 µM). The MIC90 (Haemophilus influenzae [27]) was 0.5 µg/mL (≈ 1.55 µM).

Compound CC[C@H]1OC(=O)[C@H](C)[C@@H](O[C@H]2C[C@@](C)(OC)[C@@H](O)[C@H](C)O2)[C@H](C)[C@@H](O[C@@H]2O[C@H](C)C[C@H](N(C)C)[C@H]2O)[C@](C)(OC)C[C@@H](C)C(=O)[C@H](C)[C@@H](O)[C@]1(C)O [CLARITHROMYCIN] has an MIC50 (Haemophilus influenzae [11]) of 8 µg/mL (≈ 10.7 µM), an MIC90 (Haemophilus influenzae [11]) of 16 µg/mL (≈ 21.4 µM) and an MIC50 (Haemophilus influenzae [13]) of 8 µg/mL (≈ 10.7 µM). The MIC90 (Haemophilus influenzae [13]) was 16 µg/mL (≈ 21.4 µM), the MIC50 (Haemophilus influenzae [19]) was 8 µg/mL (≈ 10.7 µM) and the MIC90 (Haemophilus influenzae [19]) was 16 µg/mL (≈ 21.4 µM). It also gave an MIC50 (Haemophilus influenzae [20]) of 8 µg/mL (≈ 10.7 µM), an MIC90 (Haemophilus influenzae [20]) of 32 µg/mL (≈ 42.8 µM) and an MIC50 (Haemophilus influenzae [27]) of 8 µg/mL (≈ 10.7 µM). It also gave an MIC90 (Haemophilus influenzae [27]) of 16 µg/mL (≈ 21.4 µM).

Compound C[C@H]1COc2c(N3CCN(C)CC3)c(F)cc3c(=O)c(C(=O)O)cn1c23.C[C@H]1COc2c(N3CCN(C)CC3)c(F)cc3c(=O)c(C(=O)O)cn1c23.O [LEVOFLOXACIN] has an MIC50 (Haemophilus influenzae [11]) of 0.016 µg/mL, an MIC90 (Haemophilus influenzae [11]) of 0.031 µg/mL and an MIC50 (Haemophilus influenzae [13]) of 0.016 µg/mL. It also gave an MIC90 (Haemophilus influenzae [13]) of 0.031 µg/mL, an MIC50 (Haemophilus influenzae [19]) of 0.016 µg/mL and an MIC90 (Haemophilus influenzae [19]) of 0.031 µg/mL. The MIC50 (Haemophilus influenzae [20]) was 0.016 µg/mL, the MIC90 (Haemophilus influenzae [20]) was 0.016 µg/mL and the MIC50 (Haemophilus influenzae [27]) was 0.016 µg/mL. It also gave an MIC90 (Haemophilus influenzae [27]) of 0.031 µg/mL.
